*1 amine or outer side, *2 acyl side, *3 side chain or, on linkers, in order; H or OH if unused. Where a SMILES comes first, the peptide text is derived from it. Bridges are numbered along the chain shown (N, C = ends). [ ]: non-standard residue; d: D form. Cys(O)(CH2CO) = O=C([C@H](C[S+]([O-])CC(=O)[*:3])N[*:1])[*:2]; X2 = C[C@H](O)[C@H](C(=O)[*:2])N(c1cccc(CC[*:3])c1)[*:1]

What is called IC50 is the point on the concentration scale where inhibition reaches its midpoint.

Sequence of Integrin alpha-IIb/beta-3 (P05106 27-788 limits assumed): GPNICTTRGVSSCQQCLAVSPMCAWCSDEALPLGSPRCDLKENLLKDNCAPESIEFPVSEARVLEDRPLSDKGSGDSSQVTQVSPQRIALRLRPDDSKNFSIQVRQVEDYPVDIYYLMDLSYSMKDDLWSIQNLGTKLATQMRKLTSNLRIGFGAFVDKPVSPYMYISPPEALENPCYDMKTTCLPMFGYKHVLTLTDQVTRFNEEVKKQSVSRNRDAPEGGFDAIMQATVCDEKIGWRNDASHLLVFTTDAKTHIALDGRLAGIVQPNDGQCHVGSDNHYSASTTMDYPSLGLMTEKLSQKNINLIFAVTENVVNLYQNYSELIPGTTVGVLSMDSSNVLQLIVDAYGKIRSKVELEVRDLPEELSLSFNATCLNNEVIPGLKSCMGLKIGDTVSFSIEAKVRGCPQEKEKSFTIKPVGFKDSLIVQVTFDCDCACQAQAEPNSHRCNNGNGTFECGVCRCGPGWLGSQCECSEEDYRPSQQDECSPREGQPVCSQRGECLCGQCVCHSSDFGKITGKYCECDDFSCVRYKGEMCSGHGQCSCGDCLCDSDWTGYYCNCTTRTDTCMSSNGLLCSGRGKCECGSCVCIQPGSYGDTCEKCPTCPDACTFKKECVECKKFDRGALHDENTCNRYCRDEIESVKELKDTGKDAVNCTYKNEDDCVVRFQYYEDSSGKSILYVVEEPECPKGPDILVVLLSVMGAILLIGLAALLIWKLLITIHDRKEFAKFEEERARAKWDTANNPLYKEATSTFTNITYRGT
Sequence of Integrin alpha-IIb/beta-3 (P08514 32-887 limits assumed): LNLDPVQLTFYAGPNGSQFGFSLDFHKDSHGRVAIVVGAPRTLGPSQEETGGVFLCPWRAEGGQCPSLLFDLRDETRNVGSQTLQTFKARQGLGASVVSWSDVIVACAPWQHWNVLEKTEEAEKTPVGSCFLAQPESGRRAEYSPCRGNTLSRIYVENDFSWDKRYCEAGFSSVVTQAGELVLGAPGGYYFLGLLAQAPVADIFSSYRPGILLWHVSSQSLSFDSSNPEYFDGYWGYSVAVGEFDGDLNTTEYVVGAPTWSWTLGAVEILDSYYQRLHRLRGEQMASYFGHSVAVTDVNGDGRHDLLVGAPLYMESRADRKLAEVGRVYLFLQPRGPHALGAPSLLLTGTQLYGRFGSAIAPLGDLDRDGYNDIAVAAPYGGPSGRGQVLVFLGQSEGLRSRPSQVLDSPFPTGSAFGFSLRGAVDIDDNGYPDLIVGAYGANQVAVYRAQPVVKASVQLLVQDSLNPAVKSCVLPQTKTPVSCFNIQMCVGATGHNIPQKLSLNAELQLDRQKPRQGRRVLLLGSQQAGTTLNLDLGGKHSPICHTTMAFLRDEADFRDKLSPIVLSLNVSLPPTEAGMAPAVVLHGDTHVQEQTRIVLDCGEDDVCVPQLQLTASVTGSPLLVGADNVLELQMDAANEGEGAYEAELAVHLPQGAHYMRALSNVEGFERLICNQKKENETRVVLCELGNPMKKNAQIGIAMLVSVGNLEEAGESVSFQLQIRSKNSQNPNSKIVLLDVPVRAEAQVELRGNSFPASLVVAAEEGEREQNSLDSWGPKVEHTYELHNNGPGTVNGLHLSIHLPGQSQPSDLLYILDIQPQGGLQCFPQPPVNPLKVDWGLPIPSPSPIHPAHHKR
Sequence of Integrin alpha-IIb/beta-3 (P08514 891-1039 limits assumed): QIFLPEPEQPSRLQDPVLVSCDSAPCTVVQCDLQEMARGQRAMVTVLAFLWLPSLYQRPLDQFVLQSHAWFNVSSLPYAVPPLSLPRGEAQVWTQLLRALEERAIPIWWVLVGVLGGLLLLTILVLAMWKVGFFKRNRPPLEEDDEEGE

This assay addresses Integrin alpha-IIb/beta-3 (Homo sapiens, UniProt P05106+P08514). Description: The compound was tested for the inhibition of fibrinogen receptor. The assay is classed as protein-complex assay. The method, boiled down:
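Solid-phase ELISA: human fibrinogen (10 µg/mL) coated, BSA-blocked; samples plus purified human platelet GPIIbIIIa (40 µg/mL) incubated 1 h at room temperature. Bound receptor detected with anti-GPIIbIIIa antibody AP3 (1 µg/mL, 1 h), then goat anti-mouse HRP (1 h); OPD/H2O2 at pH 5, stopped with H2SO4, absorbance 492-405 nm. IC50 from four-parameter fit; n ≥ 3.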
Take `C[C@H]1NC(=O)CSC[C@@H](C(=O)O)NC(=O)[C@H](CC(=O)O)NC(=O)CNC(=O)[C@H](CCCNC(=N)N)NC1=O` ({CH2CO}-[dA]RGDC-OH; thioether N-5): the IC50 was 9.5 nM.
With `N=C(N)NCCC[C@@H]1NC(=O)CNC(=O)C(c2ccc(-c3ccccc3)cc2)SC[C@@H](C(=O)O)NC(=O)[C@H](CC(=O)O)NC(=O)CNC1=O` (stereo in doubt; 19B) the figure was 3.5 nM; with `C[C@H](O)[C@H]1NC(=O)CSC[C@@H](C(=O)O)NC(=O)[C@H](CC(=O)O)NC(=O)CNC(=O)[C@H](CCCN=C(N)N)NC1=O`, 11.6 nM.
`N=C(N)NCCC[C@@H]1NC(=O)CNC(=O)[C@@H](Cc2ccccc2)SC[C@@H](C(=O)O)NC(=O)[C@H](CC(=O)O)NC(=O)CNC1=O` gave an IC50 of 29 nM.
Then `CSCC[C@@H]1NC(=O)CSC[C@@H](C(=O)O)NC(=O)[C@H](CC(=O)O)NC(=O)CNC(=O)[C@H](CCCNC(=N)N)NC1=O`, with 4 nM; and `N=C(N)NCCC[C@@H]1NC(=O)CNC(=O)C(c2ccccc2)SC[C@@H](C(=O)O)NC(=O)[C@H](CC(=O)O)NC(=O)CNC1=O` (stereo in doubt; 18B), with 0.5 nM.
Then `CCC1SC[C@@H](C(=O)O)NC(=O)[C@H](CC(=O)O)NC(=O)CNC(=O)[C@H](CCCN=C(N)N)NC(=O)CNC1=O` (stereo in doubt; 25A), with 20 nM; and `CCC1SC[C@@H](C(=O)O)NC(=O)[C@H](CC(=O)O)NC(=O)CNC(=O)[C@H](CCCN=C(N)N)NC(=O)CNC1=O` (stereo in doubt; 25B), with 6 nM.
Then `C[C@@H](O)[C@@H]1NC(=O)C[S+]([O-])C[C@@H](C(=O)O)NC(=O)[C@H](CC(=O)O)NC(=O)CNC(=O)[C@H](CCCN=C(N)N)NC1=O` (stereo in doubt; 71B), with 10 nM; and `N=C(N)NCCC[C@@H]1NC(=O)[C@@H](Cc2c[nH]cn2)NC(=O)CSC[C@@H](C(=O)O)NC(=O)[C@H](CC(=O)O)NC(=O)CNC1=O`, with 6.8 nM.
Take `C[C@H](O)[C@H]1Nc2cccc(c2)CCSC[C@@H](C(=O)O)NC(=O)[C@H](CC(=O)O)NC(=O)CNC(=O)[C@H](CCCN=C(N)N)NC1=O` (H-[X2]RGDC-OH; thioether 1-5): inhibition was half-maximal at 7 nM (IC50).
With `CC(C)[C@H]1NC(=O)CSC[C@@H](C(=O)O)NC(=O)[C@H](CC(=O)O)NC(=O)CNC(=O)[C@H](CCCNC(=N)N)NC1=O`, half-maximal inhibition (IC50) was put at 17 nM. Compared with the last molecule, the IC50 is about 2.4-fold higher.
Then `N=C(N)NCCC[C@@H]1NC(=O)[C@H](CC(=O)O)NC(=O)C[S+]([O-])C[C@@H](C(=O)O)NC(=O)[C@H](CC(=O)O)NC(=O)CNC1=O` (some centres not stated) (DRGD[Cys(O)(CH2CO)]-OH; lactam N-5), with 6 nM.
With `N=C(N)NCCC[C@@H]1NC(=O)CNC(=O)C[S+]([O-])C[C@@H](C(=O)O)NC(=O)[C@H](CC(=O)O)NC(=O)CNC1=O` (stereo in doubt; 66B) the figure was 25 nM.
With `NC(=O)CC[C@H]1NC(=O)CSC[C@@H](C(=O)O)NC(=O)[C@H](CC(=O)O)NC(=O)CNC(=O)[C@H](CCCN=C(N)N)NC1=O` the figure was 110 nM; with `NCCC[C@@H]1NC(=O)CSC[C@@H](C(=O)O)NC(=O)[C@H](CC(=O)O)NC(=O)CNC(=O)[C@H](CCCN=C(N)N)NC1=O`, 5.6 nM.
In the case of `N=C(N)NCCC[C@@H]1NC(=O)[C@H](Cc2ccc(O)cc2)NC(=O)CSC[C@@H](C(N)=O)NC(=O)[C@H](CC(=O)O)NC(=O)CNC1=O` ({CH2CO}-YRGDC-NH2; thioether N-5), it took 2.5 nM to reach half-maximal inhibition (IC50).
Then `N=C(N)NCCC[C@@H]1NC(=O)[C@H](CC(N)=O)NC(=O)CSC[C@@H](C(=O)O)NC(=O)[C@H](CC(=O)O)NC(=O)CNC1=O` ({CH2CO}-NRGDC-OH; thioether N-5), with 2.7 nM; and `CC[C@H](C)[C@@H]1NC(=O)CSC[C@@H](C(=O)O)NC(=O)[C@H](CC(=O)O)NC(=O)CNC(=O)[C@H](CCCN=C(N)N)NC1=O`, with 6 nM.
With `N=C(N)NCCC[C@@H]1NC(=O)[C@H](CCC(N)=O)NC(=O)CSC[C@@H](C(=O)O)NC(=O)[C@H](CC(=O)O)NC(=O)CNC1=O` the figure was 43 nM; with `N=C(N)NCCC[C@@H]1NC(=O)[C@@H](Cc2ccc(O)cc2)NC(=O)CSC[C@@H](C(=O)O)NC(=O)[C@H](CC(=O)O)NC(=O)CNC1=O` ({CH2CO}-[dY]RGDC-OH; thioether N-5), 20 nM.
Then `N=C(N)NCCC[C@@H]1NC(=O)[C@H](Cc2ccc(O)cc2)NC(=O)CSC[C@@H](C(=O)O)NC(=O)[C@H](CC(=O)O)NC(=O)CNC1=O` ({CH2CO}-YRGDC-OH; thioether N-5), with 1.5 nM; and `N=C(N)NCCC[C@@H]1NC(=O)[C@H](CCC(=O)O)NC(=O)CSC[C@@H](C(=O)O)NC(=O)[C@H](CC(=O)O)NC(=O)CNC1=O`, with 15 nM; and `CCCC1SC[C@@H](C(=O)O)NC(=O)[C@H](CC(=O)O)NC(=O)CNC(=O)[C@H](CCCNC(=N)N)NC(=O)CNC1=O` (stereo in doubt; 23A), with 21 nM.
Molecule `N=C(N)NCCC[C@@H]1NC(=O)[C@H](CCC(=O)O)NC(=O)C[S+]([O-])C[C@@H](C(=O)O)NC(=O)[C@H](CC(=O)O)NC(=O)CNC1=O` (stereo in doubt; 73A) came in with an IC50 of 4.7 nM.
With `N=C(N)NCCC[C@@H]1NC(=O)CNC(=O)C(c2cccc(C(F)(F)F)c2)SC[C@@H](C(=O)O)NC(=O)[C@H](CC(=O)O)NC(=O)CNC1=O` (stereo in doubt; 24A) the figure was 35 nM; with `C[C@@H]1NC(=O)CSC[C@@H](C(=O)O)NC(=O)[C@H](CC(=O)O)NC(=O)CNC(=O)[C@H](CCCNC(=N)N)NC1=O` ({CH2CO}-ARGDC-OH; thioether N-5), 2.5 nM; with `N=C(N)NCCC[C@@H]1NC(=O)CNC(=O)CSC[C@@H](C(N)=O)NC(=O)[C@H](CC(=O)O)NC(=O)CNC1=O` ({CH2CO}-GRGDC-NH2; thioether N-5), 12 nM.
`N=C(N)NCCC[C@@H]1NC(=O)[C@H]2CCCN2C(=O)CSC[C@@H](C(=O)O)NC(=O)[C@H](CC(=O)O)NC(=O)CNC1=O` ({CH2CO}-[dP]RGDC-OH; thioether N-5) returned an IC50 of 11.4 nM.
With `NCC(=O)N[C@@H](CCCN=C(N)N)C(=O)NCC(=O)N[C@@H](CC(=O)O)C(=O)N[C@@H](Cc1ccc(O)cc1)C(=O)O` (H-GRGDY-OH) the figure was 240 nM.
For the molecule `N=C(N)NCCC[C@@H]1NC(=O)CNC(=O)C[S+]([O-])C[C@@H](C(=O)O)NC(=O)[C@H](CC(=O)O)NC(=O)CNC1=O` (stereo in doubt; 66A), the IC50 amounted to 1.4 nM.
Then `CC(C)[C@H](NC(=O)[C@H](CC(=O)O)NC(=O)CNC(=O)[C@H](CCCN=C(N)N)NC(=O)CN)C(=O)O` (H-GRGDV-OH), with 30 nM; and `N=C(N)NCCC[C@@H]1NC(=O)CNC(=O)C(c2ccccc2)SC[C@@H](C(=O)O)NC(=O)[C@H](CC(=O)O)NC(=O)CNC1=O` (stereo in doubt; 18A), with 15 nM.
For the molecule `N=C(N)NCCC[C@@H]1NC(=O)CCNC(=O)CSC[C@@H](C(=O)O)NC(=O)[C@H](CC(=O)O)NC(=O)CNC1=O`, the 50% inhibitory concentration (IC50) turned out to be 12 nM. The IC50 values of the last two molecules are within 1.5-fold of each other.
In turn, `NCCCC[C@@H]1NC(=O)CSC[C@@H](C(=O)O)NC(=O)[C@H](CC(=O)O)NC(=O)CNC(=O)[C@H](CCCN=C(N)N)NC1=O` came in with an IC50 of 7.5 nM.
Then `N=C(N)NCCC[C@@H]1NC(=O)[C@@H](CCCN)NC(=O)CSC[C@@H](C(=O)O)NC(=O)[C@H](CC(=O)O)NC(=O)CNC1=O`, with 31 nM; and `N=C(N)NCCC[C@@H]1NC(=O)CNC(=O)CCSC[C@@H](C(=O)O)NC(=O)[C@H](CC(=O)O)NC(=O)CNC1=O`, with 75 nM.

Values taken from ChEMBL document CHEMBL1126061, “Cyclic RGD peptide analogues as antiplatelet antithrombotics” (J Med Chem, 1992).
